These results are taken from ChEMBL document CHEMBL1147085, “Metabolism and pharmacokinetics of a novel Src kinase inhibitor TG100435 ([7-(2,6-dichloro-phenyl)-5-methyl-benzo[1,2,4]triazin-3-yl]-[4-(2-pyrrolidin-1-yl-ethoxy)-phenyl]-amine) and its active N-oxide metabolite TG100855 …” (Drug Metab Dispos, 2007).

Usually AUC stands for concentration integrated over time. Usually half-life stands for how long it takes for the measured level to halve. Low values mean rapid decline, high ones slow decline. One may read the Cmax as the peak of the concentration-time curve. As usually defined, the AUC(0-inf) is the area under the concentration-time curve extrapolated to infinity. A high value points to high exposure. As usually defined, the bioavailability is the share of a dose that reaches the circulation, judged against a reference dose that is usually intravenous. A high value points to good availability. In general, AUC(0-t) refers to the area under the concentration-time curve up to a stated or last time point. Broadly, the Ki is the dissociation constant of the complex between target and ligand, obtained from inhibition or displacement. A low value points to higher affinity. For orientation: clearance means the rate of elimination divided by the concentration. A high value points to efficient removal. By CL/F is commonly meant the apparent clearance, not corrected for the fraction that reaches the circulation.

The subject of data set [1] is Rattus norvegicus. Put plainly: AUC (0 to infinity) in Sprague-Dawley rat assessed as AUC of ([7-(2,6-Dichloro-phenyl)-5-methyl-benzo[1,2,4]triazin-3-yl]-[4-(2-pyrrolidin-1-yl-ethoxy)-phenyl]-amine) at 5 mg/kg, ip. The class given is ADME, organism-based, Plasma. Further details: time infinity, dose 5 mg/kg, route intraperitoneal. The conditions noted are these: in vivo.

The nature of data set [2]: Half life in Sprague-Dawley rat at 5 mg/kg, ip. The class given is ADME, organism-based. On the set-up: dose 5 mg/kg, route intraperitoneal. The conditions noted are these: in vivo.
A short description of data set [3]: Cmax in BALB/c mouse at 25 mg/kg, po. It is filed as ADME, organism-based. On the set-up: dose 25 mg/kg, route oral. The conditions noted are these: in vivo. In short, it runs like this: (§1)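 Male BALB/c mice (~25 g); fasted overnight for single p.o. dosing, not fasted for i.v. or i.p. dosing. Composite blood sampling, n=3 per time point: 5, 15, 30 min, 1, 3, 6, 24, 48 hr after i.v. dose; 0.5, 1, 3, 5, 8, 24, 30, 48 hr after p.o. or i.p. dose. Heparinized plasma, both parent and N-oxide measured by LC/MS/MS (MRM 494.2/98.1 and 510.2/98.1); non-compartmental analysis, AUC by linear trapezoidal rule.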

The subject of data set [4] is Rattus norvegicus. Kind of data set: Volume of distribution in Sprague-Dawley rat at 5 mg/kg, ip. It is filed as ADME, organism-based. Further details: dose 5 mg/kg, route intraperitoneal. The conditions noted are these: in vivo.
Data set [5] has as its system Mus musculus. Kind of data set: Drug level in BALB/c mouse plasma at 5 mg/kg, ip. Further details: dose 5 mg/kg, route intraperitoneal. The settings on record: in vivo. It is filed as ADME, organism-based. In outline: as §1
Data set [6] in a line: AUC (0 to infinity) in Sprague-Dawley rat at 30 mg/kg, po. The class given is ADME, organism-based. The settings on record: plasma. On the set-up: time infinity, dose 30 mg/kg, route oral.
Data set [7] is described as follows: Half life in Sprague-Dawley rat at 5 mg/kg, iv. The class given is ADME, organism-based. Further details: dose 5 mg/kg, route intravenous. The settings on record: in vivo.
Data set [8] deals with Mus musculus. Put plainly: AUC (0 to infinity) in BALB/c mouse assessed as AUC of ([7-(2,6-Dichloro-phenyl)-5-methyl-benzo[1,2,4]triazin-3-yl]-[4-(2-pyrrolidin-1-yl-ethoxy)-phenyl]-amine) at 5 mg/kg, iv. It is filed as ADME, organism-based, Plasma. Further details: time infinity, dose 5 mg/kg, route intravenous. The settings on record: in vivo. In short, it runs like this:
as §1

Data set [9] in a line: Volume of distribution in BALB/c mouse at 5 mg/kg, iv. On the set-up: dose 5 mg/kg, route intravenous. The conditions noted are these: in vivo. The class given is ADME, organism-based.
Data set [10] is described as follows: AUC (0 to infinity) in Sprague-Dawley rat at 25 mg/kg, po. It is filed as ADME, organism-based. Further details: time infinity, dose 25 mg/kg, route oral. The conditions noted are these: plasma.
The nature of data set [11]: Bioavailability in BALB/c mouse at 25 mg/kg, po. It is filed as ADME, organism-based. The conditions noted are these: in vivo.
Data set [12] in a line: AUC (0 to infinity) in BALB/c mouse at 5 mg/kg, ip. The class given is ADME, organism-based. On the set-up: time infinity, dose 5 mg/kg, route intraperitoneal. The settings on record: plasma. In short, it runs like this:
as §1

Data set [13] has as its system Mus musculus. Kind of data set: Volume of distribution in BALB/c mouse at 5 mg/kg, ip. The class given is ADME, organism-based. On the set-up: dose 5 mg/kg, route intraperitoneal. The conditions noted are these: in vivo. In short, it runs like this: as §1
Data set [14] in a line: AUC (0 to infinity) in BALB/c mouse at 5 mg/kg, iv. It is filed as ADME, organism-based. Further details: time infinity, dose 5 mg/kg, route intravenous. The settings on record: plasma. In short, it runs like this: as §1
A short description of data set [15]: AUC (0 to last) in Sprague-Dawley rat at 25 mg/kg, po. Further details: time 0 - last, dose 25 mg/kg, route oral. The settings on record: plasma. It is filed as ADME, organism-based.
The nature of data set [16]: Cmax in Sprague-Dawley rat at 25 mg/kg, po. The settings on record: in vivo. It is filed as ADME, organism-based. On the set-up: dose 25 mg/kg, route oral.
The target of a further data set is T1, Ephrin type-B receptor 4 (Homo sapiens, UniProt P54760).
T1 sequence (P54760 whole entry): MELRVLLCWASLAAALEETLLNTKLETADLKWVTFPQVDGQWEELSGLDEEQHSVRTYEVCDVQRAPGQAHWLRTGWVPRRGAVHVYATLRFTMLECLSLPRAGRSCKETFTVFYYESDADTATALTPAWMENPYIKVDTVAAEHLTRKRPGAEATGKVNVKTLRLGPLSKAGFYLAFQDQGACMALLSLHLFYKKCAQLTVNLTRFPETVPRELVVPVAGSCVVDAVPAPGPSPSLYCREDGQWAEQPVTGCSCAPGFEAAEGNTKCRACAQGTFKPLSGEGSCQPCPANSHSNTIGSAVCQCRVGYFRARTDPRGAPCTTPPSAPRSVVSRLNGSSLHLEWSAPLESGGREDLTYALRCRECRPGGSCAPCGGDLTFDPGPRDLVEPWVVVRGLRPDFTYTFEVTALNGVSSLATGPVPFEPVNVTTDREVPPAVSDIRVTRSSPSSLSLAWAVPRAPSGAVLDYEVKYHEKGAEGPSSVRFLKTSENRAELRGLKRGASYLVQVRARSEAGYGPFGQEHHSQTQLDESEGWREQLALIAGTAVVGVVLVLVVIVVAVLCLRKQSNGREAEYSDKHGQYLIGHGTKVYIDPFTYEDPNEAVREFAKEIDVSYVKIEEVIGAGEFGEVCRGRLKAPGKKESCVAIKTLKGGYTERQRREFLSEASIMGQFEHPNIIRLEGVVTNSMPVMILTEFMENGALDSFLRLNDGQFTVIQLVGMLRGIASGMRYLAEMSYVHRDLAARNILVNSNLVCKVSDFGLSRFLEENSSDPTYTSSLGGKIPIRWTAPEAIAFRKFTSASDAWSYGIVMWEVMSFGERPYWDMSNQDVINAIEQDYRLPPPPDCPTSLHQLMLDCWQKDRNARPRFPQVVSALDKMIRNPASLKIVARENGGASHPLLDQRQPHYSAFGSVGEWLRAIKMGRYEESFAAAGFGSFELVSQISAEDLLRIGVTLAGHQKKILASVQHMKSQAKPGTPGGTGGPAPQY
Put plainly: Inhibition of EphB4 by luminescence based kinase assay.

Data set [17] can be described thus: Clearance in Sprague-Dawley rat at 5 mg/kg, iv. It is filed as ADME, organism-based. On the set-up: dose 5 mg/kg, route intravenous. The conditions noted are these: in vivo.
Data set [18] is described as follows: Clearance in Sprague-Dawley rat at 5 mg/kg, ip. On the set-up: dose 5 mg/kg, route intraperitoneal. The class given is ADME, organism-based. The conditions noted are these: in vivo.
For data set [19], the target named is Tyrosine-protein kinase Lyn (Homo sapiens, UniProt P07948). Put plainly: Inhibition of Lyn by luminescence based kinase assay.
Sequence of Tyrosine-protein kinase Lyn (P07948 whole entry): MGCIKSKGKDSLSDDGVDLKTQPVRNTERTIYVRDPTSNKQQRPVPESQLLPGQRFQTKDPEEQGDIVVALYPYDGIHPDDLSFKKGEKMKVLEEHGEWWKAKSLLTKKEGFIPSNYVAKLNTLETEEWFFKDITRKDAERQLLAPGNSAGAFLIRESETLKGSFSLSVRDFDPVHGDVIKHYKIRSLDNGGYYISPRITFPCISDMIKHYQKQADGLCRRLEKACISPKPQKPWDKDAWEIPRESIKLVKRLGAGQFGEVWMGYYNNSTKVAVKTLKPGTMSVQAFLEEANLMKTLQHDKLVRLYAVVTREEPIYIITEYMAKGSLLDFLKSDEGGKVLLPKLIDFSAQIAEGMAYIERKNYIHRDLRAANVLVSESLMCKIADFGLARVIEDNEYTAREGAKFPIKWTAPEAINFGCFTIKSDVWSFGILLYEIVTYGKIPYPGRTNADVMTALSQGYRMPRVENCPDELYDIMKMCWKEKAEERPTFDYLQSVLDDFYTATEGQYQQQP
Data set [20] is described as follows: AUC (0 to infinity) in Sprague-Dawley rat at 5 mg/kg, ip. It is filed as ADME, organism-based. On the set-up: time infinity, dose 5 mg/kg, route intraperitoneal. The conditions noted are these: plasma.
The nature of data set [21]: Half life in BALB/c mouse at 5 mg/kg, ip. The conditions noted are these: in vivo. It is filed as ADME, organism-based. On the set-up: dose 5 mg/kg, route intraperitoneal. In short, it runs like this:
as §1

Data set [22] can be described thus: AUC (0 to infinity) in BALB/c mouse at 40 mg/kg, po. The class given is ADME, organism-based. On the set-up: time infinity, dose 40 mg/kg, route oral. The conditions noted are these: plasma. In short, it runs like this:
as §1

Data set [23] in a line: Half life in BALB/c mouse at 5 mg/kg, iv. It is filed as ADME, organism-based. The settings on record: in vivo. On the set-up: dose 5 mg/kg, route intravenous. In outline: as §1

In the case of `Cc1cc(-c2c(Cl)cccc2Cl)cc2nnc(Nc3ccc(OCC[N+]4([O-])CCCC4)cc3)nc12`, the AUC amounted to 498 ng·h/mL in the data set on Rattus norvegicus [1] and 1390 ng·h/mL in the data set with Mus musculus [8]. The half-life was 2.3 h in [2], 1.6 h in data set [7], 2.8 h in [21] and 0.9 h in data set [23]. Moreover, the Cmax came out at 171 ng/mL in [3] and 160 ng/mL in [16]. The Vd in the data set on Rattus norvegicus [4] was found to be 3.3 L/kg; in data set [9], 1.2 L/kg; in the data set on Mus musculus [13], 2.6 L/kg. The same molecule gave a C0 with Mus musculus [5] of 4100 ng/mL. The AUC(0-inf) came to 9310 ng·h/mL in data set [6]; 470 ng·h/mL in [10]; 6520 ng·h/mL in data set [12]; 5350 ng·h/mL in [14]; 4990 ng·h/mL in data set [20]; 13400 ng·h/mL in data set [22]. In [11], this molecule had a bioavailability of 3.5%. Besides, in data set [15], the AUC(0-t) came out at 467 ng·h/mL. For the same molecule, the Ki came to 7.27 nM at Ephrin type-B receptor 4 and 4.19 nM in data set [19]. The molecule further displayed a clearance in data set [17] of 13.8 mL/min/kg. The molecule also came in with a CL/F in [18] of 17 mL/min/kg.
